For one test, the system named is M. smegmatis. To be noted: cited from earlier work.
Test [1] relates to M. tuberculosis. To be noted: cited from earlier work.
Another test has as its target T1, SaCrtM (Staphylococcus aureus, UniProt A9JQL9).
T1 sequence (A9JQL9 1-287): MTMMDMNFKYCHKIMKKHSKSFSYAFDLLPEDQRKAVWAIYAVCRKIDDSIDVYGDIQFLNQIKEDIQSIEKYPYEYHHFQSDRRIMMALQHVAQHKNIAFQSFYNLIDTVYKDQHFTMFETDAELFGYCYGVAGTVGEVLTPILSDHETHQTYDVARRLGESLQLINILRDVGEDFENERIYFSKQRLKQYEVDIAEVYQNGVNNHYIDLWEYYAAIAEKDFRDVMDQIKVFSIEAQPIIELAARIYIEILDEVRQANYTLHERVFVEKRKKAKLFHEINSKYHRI
Briefly: SaCrtM inhibition. To be noted: SaCrtM, weak activity. It counts as biochemical, S. aureus.

Test [2] deals with M. smegmatis cells, ATP synthesis. Briefly: ATP/ADP determination in M. smegmatis cells. Format: cell-based, Mycobacterium smegmatis. In a few lines: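 Cells grown 8 h in Middlebrook 7H9-ADC-Tween 80 and diluted to OD600 of 2. Test compounds added at several concentrations, with incubation at 37 °C and 200 rpm. ATP/ADP ratio read with a commercial ADP/ATP ratio kit after 10 and 60 min.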

The next test has as its target T2, human SQS (Homo sapiens, UniProt P37268).
T2 sequence (P37268 1-417): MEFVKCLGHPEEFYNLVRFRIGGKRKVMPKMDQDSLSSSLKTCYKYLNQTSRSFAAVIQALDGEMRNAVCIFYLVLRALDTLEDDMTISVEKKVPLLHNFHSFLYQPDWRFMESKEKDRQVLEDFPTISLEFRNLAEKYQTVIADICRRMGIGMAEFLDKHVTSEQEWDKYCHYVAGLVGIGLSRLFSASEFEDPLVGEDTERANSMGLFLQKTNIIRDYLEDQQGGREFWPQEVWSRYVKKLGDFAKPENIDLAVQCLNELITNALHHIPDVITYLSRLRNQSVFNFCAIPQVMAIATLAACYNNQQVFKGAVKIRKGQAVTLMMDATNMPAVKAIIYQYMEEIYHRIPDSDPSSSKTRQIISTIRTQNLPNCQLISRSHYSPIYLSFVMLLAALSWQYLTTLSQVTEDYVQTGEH
The test is described as follows: Human SQS inhibition. It counts as biochemical. To be noted: human SQS, weak activity.

The next test relates to B. subtilis. The test is described as follows: microbe, parasite or virus in culture. Format: cell-based. To be noted: Bacillus subtilis, read-out: Bs IC50.
The next test deals with C. albicans. Briefly: microbe, parasite or virus in culture. It counts as cell-based. The settings on record: Candida albicans, read-out: Ca IC50.
For another test, the system named is MCF-7. The test is described as follows: cells. It counts as cell-based. The settings on record: Homo sapiens, MCF7, read-out: MCF-7 IC50.
Test [3] has as its system S. aureus (MRSA USA300 strain). Briefly: microbe, parasite or virus in culture. The settings on record: Staphylococcus aureus, MRSA|USA300, read-out: Sa MIC, MRSA USA300 strain. It counts as cell-based.
The next test concerns E. coli. Briefly: microbe, parasite or virus in culture. Format: cell-based. To be noted: Escherichia coli, read-out: Ec IC50.
The subject of test [4] is M. tuberculosis. The test is described as follows: microbe, parasite or virus in culture. It counts as cell-based, Mycobacterium tuberculosis. To be noted: Mycobacterium tuberculosis.
The next test deals with S. cerevisiae. Briefly: microbe, parasite or virus in culture. Format: cell-based, Saccharomyces cerevisiae. To be noted: Saccharomyces cerevisiae, read-out: Sc IC50.

As a reminder, the IC50 is the concentration that inhibits the measured activity by half.

≈ marks a conversion by molar mass, not a printed value. Like-named read-outs stand apart in the source and are kept apart here.

With `CC[C@@H](CO)NCCN[C@@H](CC)CO` [compound 2, ethambutol], the “Ms MIC” value in the test with M. smegmatis was 1 µg/mL. For the same compound, the “Mt MIC” value with M. tuberculosis [1] was 2 µg/mL.
Take `CC(C)=CCC/C(C)=C/CNCCOC1C2CC3CC(C2)CC1C3` (stereo not shown) [compound 3]: the activity at SaCrtM and on human SQS was ~100 µM in each case. In addition, the “effect on ATP synthesis” value in test [2] is reported as “inhibition of ATP synthesis”. The IC50 came out at 16 µg/mL (≈ 48.3 µM) in the test on B. subtilis; 12 µg/mL (≈ 36.2 µM) in the test with C. albicans; 10 µg/mL (≈ 30.2 µM) in the test with MCF-7; 2.8 µg/mL (≈ 8.45 µM) with E. coli; 1.8 µg/mL (≈ 5.43 µM) in the test with S. cerevisiae. Further, the results for the MIC (in test [3]; with M. tuberculosis [4] (read-out: Mt MIC); in the test on M. tuberculosis [4] (read-out: Mt MIC (in parentheses))) were ~8 µg/mL (≈ 24.1 µM), 0.02 to 0.05 µg/mL and 0.06 to 0.15 µM, respectively.

Values taken from PMC4084622 (Journal of Medicinal Chemistry, 2014).
